Converted amounts (≈) assume the structure as drawn.
Key:
[1] = target: Cytochrome P450 3A4 (Homo sapiens, UniProt P08684); assay: Inhibition of CYP3A4 (unknown origin); type: ADME
[2] = target: Cytochrome P450 2C9 (Homo sapiens, UniProt P11712); assay: Inhibition of CYP2C9 (unknown origin); type: ADME
[3] = target: T1, Cytochrome P450 2B6 (Homo sapiens, UniProt P20813); assay: Inhibition of CYP2B6 (unknown origin); type: ADME
T1 sequence (P20813 whole entry): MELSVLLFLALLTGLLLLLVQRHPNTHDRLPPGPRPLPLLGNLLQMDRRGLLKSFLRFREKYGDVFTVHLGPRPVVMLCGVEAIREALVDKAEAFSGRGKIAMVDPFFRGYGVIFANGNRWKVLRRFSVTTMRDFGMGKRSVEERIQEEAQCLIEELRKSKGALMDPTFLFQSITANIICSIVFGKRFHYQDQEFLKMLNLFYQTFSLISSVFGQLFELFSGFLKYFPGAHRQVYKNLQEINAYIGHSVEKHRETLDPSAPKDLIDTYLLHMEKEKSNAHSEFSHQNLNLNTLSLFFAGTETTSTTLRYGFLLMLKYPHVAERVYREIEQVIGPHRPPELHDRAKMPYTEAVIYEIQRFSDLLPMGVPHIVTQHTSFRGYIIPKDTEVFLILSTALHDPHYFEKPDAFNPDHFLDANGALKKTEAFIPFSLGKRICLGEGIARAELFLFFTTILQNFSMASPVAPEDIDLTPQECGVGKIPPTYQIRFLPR

[4] = target: Cytochrome P450 2D6 (Homo sapiens, UniProt P10635); assay: Inhibition of CYP2D6 (unknown origin); type: ADME
Sequence of Cytochrome P450 2D6 (P10635 whole entry): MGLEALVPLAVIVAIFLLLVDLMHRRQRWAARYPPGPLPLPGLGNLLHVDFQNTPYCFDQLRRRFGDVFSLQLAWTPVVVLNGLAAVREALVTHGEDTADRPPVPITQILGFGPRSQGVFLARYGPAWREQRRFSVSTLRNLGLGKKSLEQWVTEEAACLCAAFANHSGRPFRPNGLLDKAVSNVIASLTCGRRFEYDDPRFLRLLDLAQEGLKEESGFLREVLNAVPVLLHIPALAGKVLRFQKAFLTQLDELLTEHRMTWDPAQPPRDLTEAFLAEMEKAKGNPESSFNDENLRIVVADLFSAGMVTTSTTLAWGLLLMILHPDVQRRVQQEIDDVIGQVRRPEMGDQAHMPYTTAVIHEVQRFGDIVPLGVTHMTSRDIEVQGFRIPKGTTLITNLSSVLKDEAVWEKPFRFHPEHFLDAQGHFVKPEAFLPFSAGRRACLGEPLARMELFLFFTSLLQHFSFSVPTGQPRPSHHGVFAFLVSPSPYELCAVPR

[5] = target: Histamine H3 receptor (Homo sapiens, UniProt Q9Y5N1); assay: Displacement of [3H]N-alpha-methylhistamine from recombinant human histamine H3 receptor transfected in CHO cell membranes after 1 hr by scintillation counting analysis
Sequence of Histamine H3 receptor (Homo sapiens, UniProt Q9Y5N1) (Q9Y5N1 whole entry): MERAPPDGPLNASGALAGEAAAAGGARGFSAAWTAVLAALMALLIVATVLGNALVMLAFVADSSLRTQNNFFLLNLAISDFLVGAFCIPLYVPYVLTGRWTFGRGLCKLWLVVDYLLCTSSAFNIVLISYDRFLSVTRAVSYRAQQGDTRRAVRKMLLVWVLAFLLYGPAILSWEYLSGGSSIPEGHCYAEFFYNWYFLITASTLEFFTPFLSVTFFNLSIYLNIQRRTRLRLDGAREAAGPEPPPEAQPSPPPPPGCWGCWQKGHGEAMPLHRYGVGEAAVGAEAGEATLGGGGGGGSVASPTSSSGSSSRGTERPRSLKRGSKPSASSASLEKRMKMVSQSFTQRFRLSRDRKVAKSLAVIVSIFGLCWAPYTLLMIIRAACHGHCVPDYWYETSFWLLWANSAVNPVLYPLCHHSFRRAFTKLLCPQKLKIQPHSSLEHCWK
In short: (§1)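 Radioligand displacement of [3H]N-α-methylhistamine using membranes from CHO cells stably transfected with recombinant human or rat H3 receptor. Ki is presented as a range of multiple experiments (n ≥ 3).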

[6] = Solubility of the compound in PBS buffer at pH 7.4; type: physicochemical
In short: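 Solubility measured in PBS at pH 7.4.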

[7] = Partition coefficient, log P of the compound; type: physicochemical; settings: octanol/water
[8] = Drug metabolism in human liver microsomes at 5 uM after 20 mins; type: ADME, Microsome; settings: read-out: Drug metabolism
In short: (§2)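 Substrate at 5 µM incubated at 37 °C for 20 min with in-house liver microsome preparations (human, mouse or rat). Reported as the percentage of parent compound metabolized.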

[9] = tested on: Salmonella typhimurium; assay: Mutagenic activity in Salmonella typhimurium by Ames test; type: toxicity, organism-based; settings: salmonella enterica subsp. enterica serovar typhimurium
[10] = target: T2, hERG (KCNH2) (Homo sapiens, UniProt Q12809); assay: Inhibition of human ERG transfected in CHO cells at 1 uM by patch clamp assay relative to control; type: cell-based; settings: CHO cells transfected with human ERG
T2 sequence (Q12809 whole entry): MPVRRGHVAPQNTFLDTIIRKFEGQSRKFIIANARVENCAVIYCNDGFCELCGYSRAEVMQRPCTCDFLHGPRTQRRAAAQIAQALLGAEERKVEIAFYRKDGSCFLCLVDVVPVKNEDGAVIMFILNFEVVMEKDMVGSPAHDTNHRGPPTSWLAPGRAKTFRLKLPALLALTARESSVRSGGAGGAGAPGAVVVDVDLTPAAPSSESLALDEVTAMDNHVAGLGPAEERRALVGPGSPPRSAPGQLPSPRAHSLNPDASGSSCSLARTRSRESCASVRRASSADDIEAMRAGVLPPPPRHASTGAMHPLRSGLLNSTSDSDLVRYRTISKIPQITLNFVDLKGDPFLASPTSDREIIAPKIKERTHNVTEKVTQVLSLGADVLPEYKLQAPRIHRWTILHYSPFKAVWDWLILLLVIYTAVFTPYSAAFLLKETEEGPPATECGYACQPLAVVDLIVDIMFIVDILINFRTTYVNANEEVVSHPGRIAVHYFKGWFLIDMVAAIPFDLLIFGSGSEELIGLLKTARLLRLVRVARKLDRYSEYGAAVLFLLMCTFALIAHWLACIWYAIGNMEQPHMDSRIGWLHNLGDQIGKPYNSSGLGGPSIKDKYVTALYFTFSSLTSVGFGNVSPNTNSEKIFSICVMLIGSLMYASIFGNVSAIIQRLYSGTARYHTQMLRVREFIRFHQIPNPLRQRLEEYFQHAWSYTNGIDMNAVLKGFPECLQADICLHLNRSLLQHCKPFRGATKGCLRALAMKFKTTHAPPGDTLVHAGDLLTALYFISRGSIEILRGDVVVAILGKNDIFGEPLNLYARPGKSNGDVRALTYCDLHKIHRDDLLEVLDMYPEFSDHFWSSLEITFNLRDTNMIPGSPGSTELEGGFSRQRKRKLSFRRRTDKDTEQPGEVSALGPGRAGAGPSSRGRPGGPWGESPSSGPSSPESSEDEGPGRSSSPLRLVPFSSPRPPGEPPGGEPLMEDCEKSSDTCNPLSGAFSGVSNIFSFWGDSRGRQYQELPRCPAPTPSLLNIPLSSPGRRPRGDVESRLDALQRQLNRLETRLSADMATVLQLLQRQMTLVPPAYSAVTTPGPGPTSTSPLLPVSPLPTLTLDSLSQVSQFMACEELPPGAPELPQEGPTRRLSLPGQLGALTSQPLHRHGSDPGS
In short: (§3)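 Whole-cell patch clamp on CHO cells stably transfected with the human ERG gene.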

[11] = target: T2, hERG (KCNH2); assay: Inhibition of human ERG transfected in CHO cells at 10 uM by patch clamp assay relative to control; type: cell-based; settings: CHO cells transfected with human ERG; in short: as §3
[12] = target: Cytochrome P450 2C19 (Homo sapiens, UniProt P33261); assay: Inhibition of CYP2C19 (unknown origin); type: ADME
Sequence of Cytochrome P450 2C19 (P33261 whole entry): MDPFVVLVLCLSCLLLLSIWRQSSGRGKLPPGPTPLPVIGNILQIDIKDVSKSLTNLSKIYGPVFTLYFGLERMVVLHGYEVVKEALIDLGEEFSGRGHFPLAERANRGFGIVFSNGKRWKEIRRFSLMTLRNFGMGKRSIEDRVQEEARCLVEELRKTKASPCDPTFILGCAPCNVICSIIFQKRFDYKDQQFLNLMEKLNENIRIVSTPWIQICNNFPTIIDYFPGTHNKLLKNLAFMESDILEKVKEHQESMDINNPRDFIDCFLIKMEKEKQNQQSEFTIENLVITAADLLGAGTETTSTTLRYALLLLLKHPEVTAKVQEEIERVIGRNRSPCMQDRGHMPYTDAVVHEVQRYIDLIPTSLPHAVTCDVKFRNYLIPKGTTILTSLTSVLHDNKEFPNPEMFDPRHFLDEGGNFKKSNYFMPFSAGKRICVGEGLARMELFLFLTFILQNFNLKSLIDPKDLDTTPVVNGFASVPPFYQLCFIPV

[13] = Distribution coefficient, log D of the compound; type: physicochemical; settings: octanol/water
[14] = Genotoxicity in micronucleus (unknown origin)
[15] = Drug metabolism in rat liver microsomes at 5 uM after 20 mins; type: ADME, Microsome; settings: read-out: Drug metabolism; in short: as §2
[16] = target: Histamine H3 receptor (Rattus norvegicus, UniProt Q9QYN8); assay: Displacement of [3H]N-alpha-methylhistamine from recombinant rat histamine H3 receptor transfected in CHO cell membranes after 1 hr by scintillation counting analysis; parameters: species or system Membrane; in short: as §1
Sequence of Histamine H3 receptor (Rattus norvegicus, UniProt Q9QYN8) (Q9QYN8 whole entry): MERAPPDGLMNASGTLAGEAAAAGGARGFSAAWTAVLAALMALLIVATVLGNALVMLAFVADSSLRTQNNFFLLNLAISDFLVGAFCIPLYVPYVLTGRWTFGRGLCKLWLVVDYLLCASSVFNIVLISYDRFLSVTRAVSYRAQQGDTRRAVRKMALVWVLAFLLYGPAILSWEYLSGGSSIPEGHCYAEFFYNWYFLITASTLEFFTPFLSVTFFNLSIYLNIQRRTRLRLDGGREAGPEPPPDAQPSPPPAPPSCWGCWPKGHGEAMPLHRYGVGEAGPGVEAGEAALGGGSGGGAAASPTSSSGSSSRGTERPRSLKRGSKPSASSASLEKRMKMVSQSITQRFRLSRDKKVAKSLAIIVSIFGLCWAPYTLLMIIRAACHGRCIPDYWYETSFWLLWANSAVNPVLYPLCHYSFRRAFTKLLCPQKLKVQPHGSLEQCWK

[17] = target: T3, Cytochrome P450 1A2 (Homo sapiens, UniProt P05177); assay: Inhibition of CYP1A2 (unknown origin); type: ADME
T3 sequence (P05177 whole entry): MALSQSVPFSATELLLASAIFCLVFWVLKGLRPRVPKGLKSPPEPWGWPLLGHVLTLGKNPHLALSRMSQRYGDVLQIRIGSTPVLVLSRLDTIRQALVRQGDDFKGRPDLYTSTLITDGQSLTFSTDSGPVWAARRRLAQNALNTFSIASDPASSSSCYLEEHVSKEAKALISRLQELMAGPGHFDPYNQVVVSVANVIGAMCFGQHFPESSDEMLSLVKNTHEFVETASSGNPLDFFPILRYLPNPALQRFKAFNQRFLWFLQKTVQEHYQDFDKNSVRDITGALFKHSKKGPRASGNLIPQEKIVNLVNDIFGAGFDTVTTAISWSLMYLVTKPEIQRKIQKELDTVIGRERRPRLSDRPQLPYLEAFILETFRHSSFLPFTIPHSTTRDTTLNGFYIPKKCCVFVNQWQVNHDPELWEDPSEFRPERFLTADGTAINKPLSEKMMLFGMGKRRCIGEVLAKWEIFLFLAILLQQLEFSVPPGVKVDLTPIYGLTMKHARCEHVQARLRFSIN

[18] = target: Voltage-gated inwardly rectifying potassium channel KCNH2 (Homo sapiens, UniProt Q12809); assay: Inhibition of human ERG transfected in CHO cells by patch clamp assay; type: cell-based; in short: as §3
[19] = Drug metabolism in mouse liver microsomes at 5 uM after 20 mins; type: ADME, Microsome; settings: read-out: Drug metabolism; in short: as §2

Sequence of Cytochrome P450 3A4 (P08684 whole entry): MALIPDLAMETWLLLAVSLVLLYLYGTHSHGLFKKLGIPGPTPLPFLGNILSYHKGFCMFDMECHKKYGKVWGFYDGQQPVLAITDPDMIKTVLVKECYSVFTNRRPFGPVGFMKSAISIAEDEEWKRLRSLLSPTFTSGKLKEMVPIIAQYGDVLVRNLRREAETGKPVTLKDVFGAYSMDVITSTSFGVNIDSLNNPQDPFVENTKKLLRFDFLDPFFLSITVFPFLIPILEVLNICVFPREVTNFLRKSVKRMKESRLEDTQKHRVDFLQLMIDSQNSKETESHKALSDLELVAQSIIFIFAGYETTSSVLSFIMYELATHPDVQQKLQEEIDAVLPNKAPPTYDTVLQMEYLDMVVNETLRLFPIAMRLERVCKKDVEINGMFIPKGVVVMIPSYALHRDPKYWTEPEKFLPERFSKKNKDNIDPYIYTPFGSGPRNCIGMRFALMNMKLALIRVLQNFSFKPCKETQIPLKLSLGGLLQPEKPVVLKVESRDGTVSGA
Sequence of Cytochrome P450 2C9 (P11712 whole entry): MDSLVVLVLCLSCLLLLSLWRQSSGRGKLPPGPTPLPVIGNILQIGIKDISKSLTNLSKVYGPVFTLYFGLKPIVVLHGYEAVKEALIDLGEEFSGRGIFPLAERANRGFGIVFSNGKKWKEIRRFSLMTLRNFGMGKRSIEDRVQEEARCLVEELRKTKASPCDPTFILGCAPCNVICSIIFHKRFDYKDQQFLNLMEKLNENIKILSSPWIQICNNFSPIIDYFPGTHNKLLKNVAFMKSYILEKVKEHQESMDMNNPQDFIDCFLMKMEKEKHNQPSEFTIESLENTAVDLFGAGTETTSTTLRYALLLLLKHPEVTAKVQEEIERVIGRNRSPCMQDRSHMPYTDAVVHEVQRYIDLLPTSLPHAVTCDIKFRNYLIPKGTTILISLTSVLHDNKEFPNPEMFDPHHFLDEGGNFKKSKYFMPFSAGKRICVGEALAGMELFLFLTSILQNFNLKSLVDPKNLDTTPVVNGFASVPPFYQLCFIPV

SMILES	IC50 [1] [µM]	IC50 [2] [µM]	IC50 [3] [µM]	IC50 [4] [µM]	Ki [5] [µM]	solubility [6] [µg/mL]	logP [7]	metabolised at 20 min, 5 µM [8] [%]	Activity [9]	inhibition at 1 µM [10] [%]	inhibition at 10 µM [11] [%]	IC50 [12] [µM]	logD [13]	Activity [14]	metabolised at 20 min, 5 µM [15] [%]	Ki [16] [µM]	IC50 [17] [µM]	IC50 [18] [µM]	metabolised at 20 min, 5 µM [19] [%]
Cc1cc(N2CC[C@@H](N3CCC[C@@H]3C)C2)ccc1NC(=O)c1cc(F)ccc1C	> 30	> 30	> 30	> 30	0.018	88.5 (≈ 224 µM)	3.55	5	Non-toxic	38.8	88.6	> 30	2.09	Non-toxic	36	0.011	> 30	1.8	20
Cc1cc(N2CC[C@H](N3CCC[C@H]3C)C2)ccc1NC(=O)c1cc(F)ccc1C	> 30	> 30	> 30	> 30	0.82	–	–	7	Non-toxic	43	84.3	> 30	–	Non-toxic	60	0.093	> 30	–	29

— ChEMBL document CHEMBL2401654, “Synthesis, characterization, and biological assessment of the four stereoisomers of the H(3) receptor antagonist 5-fluoro-2-methyl-N-[2-methyl-4-(2-methyl[1,3']bipyrrolidinyl-1'-yl)phenyl]benzamide” (Bioorg Med Chem Lett, 2013)
